Active and inactive are the calls of the source. The rule behind the calls is not given here.
How the values were obtained:
[1] = test system: PBMC; test: Immunomodulatory activity in human PBMC assessed as induction of IP10 at 50 ug/ml after 24 hrs; format: functional, cell-based
In short: (§1)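 Human PBMCs plated at 5 × 10^6 cells/mL; compounds dissolved in PBS added at various concentrations, 37 °C for 24 h. Supernatant cytokines/chemokines quantified with human Luminex multiplex kit.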

[2] = test system: PBMC; test: Immunomodulatory activity in human PBMC assessed as induction of TNFalpha at 50 ug/ml after 24 hrs; format: functional, cell-based; in short: as §1
[3] = species: Homo sapiens; test: Immunostimulatory activity in human mDC assessed as induction of IL6 at 100 ug/ml after 24 hrs; format: functional
In short: (§2)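 Human mDCs isolated from PBMCs by CD19+ B-cell depletion then BDCA1 positive selection; plated at 1 × 10^6 cells/mL, compounds in PBS, 37 °C for 24 h; supernatant cytokines by human Luminex multiplex. Representative of four independent experiments.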

[4] = test system: PBMC; test: Immunomodulatory activity in human PBMC assessed as induction of MCP1 at 50 ug/ml after 24 hrs; format: functional, cell-based; in short: as §1
[5] = target: T1, Toll-like receptor 8 (Homo sapiens) (UniProt Q9NR97); test: Activation of human TLR8 expressed in HEK293XL assessed as fold induction of NF-kappaB activity at 50 ug/ml after 18 hrs by reporter gene assay relative to control
T1 sequence (whole entry): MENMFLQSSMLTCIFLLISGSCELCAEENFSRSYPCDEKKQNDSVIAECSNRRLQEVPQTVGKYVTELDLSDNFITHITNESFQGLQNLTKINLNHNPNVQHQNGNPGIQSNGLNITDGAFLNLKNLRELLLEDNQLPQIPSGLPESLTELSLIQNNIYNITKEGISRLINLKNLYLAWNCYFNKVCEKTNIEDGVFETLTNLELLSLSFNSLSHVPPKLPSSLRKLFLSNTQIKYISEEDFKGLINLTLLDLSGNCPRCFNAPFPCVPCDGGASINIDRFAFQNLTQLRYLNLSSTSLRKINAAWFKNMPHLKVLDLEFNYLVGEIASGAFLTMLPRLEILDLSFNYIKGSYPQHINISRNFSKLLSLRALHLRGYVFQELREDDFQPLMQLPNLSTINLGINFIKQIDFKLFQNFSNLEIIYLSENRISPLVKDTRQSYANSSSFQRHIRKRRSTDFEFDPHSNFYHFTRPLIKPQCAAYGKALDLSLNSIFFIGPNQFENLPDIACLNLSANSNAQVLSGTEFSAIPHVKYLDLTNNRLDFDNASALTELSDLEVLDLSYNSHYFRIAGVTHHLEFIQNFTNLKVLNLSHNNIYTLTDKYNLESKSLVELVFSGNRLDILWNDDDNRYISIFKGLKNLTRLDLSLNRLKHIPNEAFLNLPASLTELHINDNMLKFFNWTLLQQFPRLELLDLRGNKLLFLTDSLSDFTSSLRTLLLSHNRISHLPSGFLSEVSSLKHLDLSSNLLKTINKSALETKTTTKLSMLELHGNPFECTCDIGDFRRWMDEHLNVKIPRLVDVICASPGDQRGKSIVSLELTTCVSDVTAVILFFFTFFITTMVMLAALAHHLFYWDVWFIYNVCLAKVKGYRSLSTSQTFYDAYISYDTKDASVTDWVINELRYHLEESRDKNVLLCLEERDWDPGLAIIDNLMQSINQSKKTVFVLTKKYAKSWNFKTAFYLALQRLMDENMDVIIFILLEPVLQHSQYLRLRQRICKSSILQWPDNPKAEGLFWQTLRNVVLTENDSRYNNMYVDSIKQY
In short: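 HEK293 cells stably expressing human TLR7 or TLR8, transiently transfected with SEAP reporter plasmid; medium replaced, SIMRA compounds added, 18 h incubation. Supernatant SEAP measured by QuantiBlue; expressed as fold increase in NF-κB activity over PBS control. Tabulated data at 50 μg/mL, representative of three independent experiments.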

[6] = target: Toll-like receptor 3 (Homo sapiens) (UniProt O15455); test: Activation of human TLR3 expressed in HEK293 assessed as induction of NF-kappaB activity reporter gene assay; format: cell-based
[7] = species: Homo sapiens; test: Immunostimulatory activity in human mDC assessed as induction of IP10 at 100 ug/ml after 24 hrs; format: functional; in short: as §2
[8] = species: Homo sapiens; test: Immunostimulatory activity in human mDC assessed as induction of IFNalpha at 100 ug/ml after 24 hrs; format: functional; in short: as §2
[9] = species: Homo sapiens; test: Immunostimulatory activity in human pDC assessed as induction of IP10 at 100 ug/ml after 24 hrs; format: functional
In short: (§3)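 Human pDCs plated at 1 × 10^6 cells/mL; compounds in PBS added, 37 °C for 24 h; supernatant cytokines/chemokines by human Luminex multiplex kit.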

[10] = test system: PBMC; test: Immunomodulatory activity in human PBMC assessed as induction of IL1-beta at 50 ug/ml after 24 hrs; format: functional, cell-based; in short: as §1
[11] = test system: PBMC; test: Immunomodulatory activity in human PBMC assessed as induction of IL6 at 50 ug/ml after 24 hrs; format: functional, cell-based; in short: as §1
[12] = test system: PBMC; test: Immunomodulatory activity in human PBMC assessed as induction of IFNalpha at 50 ug/ml after 24 hrs; format: functional, cell-based; in short: as §1
[13] = species: Homo sapiens; test: Immunostimulatory activity in human mDC assessed as induction of IL12 at 100 ug/ml after 24 hrs; format: functional; in short: as §2
[14] = test system: PBMC; test: Immunomodulatory activity in human PBMC assessed as induction of IL12 at 50 ug/ml after 24 hrs; format: functional, cell-based; in short: as §1
[15] = species: Homo sapiens; test: Immunostimulatory activity in human mDC assessed as induction of TNFalpha at 100 ug/ml after 24 hrs; format: functional; in short: as §2
[16] = species: Homo sapiens; test: Immunostimulatory activity in human pDC assessed as induction of IL6 at 100 ug/ml after 24 hrs; format: functional; in short: as §3
[17] = test system: Mus musculus; test: Immunomodulatory activity in C57BL/6 mouse assessed as induction of IL12 release at 25 mg/kg, sc after 2 hrs by ELISA; format: functional, organism-based; parameters: dose 25 mg/kg
In short: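 Female C57BL/6 wild-type mice, 5–8 weeks old, n=3; compounds given subcutaneously at 10 or 25 mg/kg. Retro-orbital blood at 2 h; serum cytokines by mouse Luminex multiplex or IL-12 ELISA.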

[18] = test system: PBMC; test: Immunomodulatory activity in human PBMC assessed as induction of MIP1beta at 50 ug/ml after 24 hrs; format: functional, cell-based; in short: as §1
[19] = test system: PBMC; test: Immunomodulatory activity in human PBMC assessed as induction of MIP1alpha at 50 ug/ml after 24 hrs; format: functional, cell-based; in short: as §1
[20] = species: Homo sapiens; test: Immunostimulatory activity in human pDC assessed as induction of IFNalpha at 100 ug/ml after 24 hrs; format: functional; in short: as §3
[21] = Metabolic stability in human serum assessed as full length product remaining after 10 mins by HPLC; format: ADME, cell-free; settings: read-out: Stability
In short: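 About 0.5 A260 units compound in 1% human serum in PBS, 37 °C; aliquot taken at 10 min, analysed by anion-exchange HPLC for percent intact full-length product.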

Toll-like receptor 3 (Homo sapiens), sequence (O15455 whole entry): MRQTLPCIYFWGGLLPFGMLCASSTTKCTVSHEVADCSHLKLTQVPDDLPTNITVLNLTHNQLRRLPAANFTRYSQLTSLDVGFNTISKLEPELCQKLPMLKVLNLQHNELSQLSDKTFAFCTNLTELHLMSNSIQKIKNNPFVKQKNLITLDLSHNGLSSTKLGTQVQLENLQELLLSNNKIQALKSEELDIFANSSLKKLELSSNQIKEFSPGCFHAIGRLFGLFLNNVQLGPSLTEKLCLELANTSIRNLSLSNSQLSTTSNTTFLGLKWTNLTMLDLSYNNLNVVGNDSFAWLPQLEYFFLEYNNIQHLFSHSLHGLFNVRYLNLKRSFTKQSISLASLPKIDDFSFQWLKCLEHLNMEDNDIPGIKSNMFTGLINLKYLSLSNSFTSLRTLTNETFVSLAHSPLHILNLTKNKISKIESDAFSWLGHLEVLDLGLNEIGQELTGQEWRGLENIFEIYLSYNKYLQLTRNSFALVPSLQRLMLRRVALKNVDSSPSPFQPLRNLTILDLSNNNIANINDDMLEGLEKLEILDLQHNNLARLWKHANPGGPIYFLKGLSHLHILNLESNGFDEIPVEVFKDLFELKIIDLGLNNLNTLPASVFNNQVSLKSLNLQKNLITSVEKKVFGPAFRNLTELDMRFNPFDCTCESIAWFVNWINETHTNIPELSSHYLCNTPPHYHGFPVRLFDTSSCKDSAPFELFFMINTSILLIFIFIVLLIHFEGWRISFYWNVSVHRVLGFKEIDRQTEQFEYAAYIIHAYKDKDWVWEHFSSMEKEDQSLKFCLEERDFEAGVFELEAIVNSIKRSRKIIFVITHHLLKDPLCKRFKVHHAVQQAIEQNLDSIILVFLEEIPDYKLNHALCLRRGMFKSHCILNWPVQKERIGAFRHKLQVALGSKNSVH

SMILES | Activity [1] | Activity [2] | Activity [3] | Activity [4] | fold change (FC) [5] | Activity [6] | Activity [7] | Activity [8] | Activity [9] | Activity [10] | Activity [11] | Activity [12] | Activity [13] | Activity [14] | Activity [15] | Activity [16] | Activity [17] | Activity [18] | Activity [19] | Activity [20] | other results
Nc1ccn([C@@H]2O[C@H](COP(O)(=S)O[C@H]3[C@@H](O)[C@H](n4ccc(=O)[nH]c4=O)O[C@@H]3COP(O)(=S)O[C@H]3[C@@H](O)[C@H](n4ccc(=O)[nH]c4=O)O[C@@H]3COP(O)(=S)O[C@H]3[C@@H](O)[C@H](n4ccc(N)nc4=O)O[C@@H]3COP(O)(=S)O[C@H]3[C@@H](O)[C@H](n4ccc5c(=O)[nH]c(N)nc54)O[C@@H]3COP(O)(=S)O[C@H]3[C@@H](O)[C@H](n4ccc(=O)[nH]c4=O)O[C@@H]3COP(O)(=S)O[C@H]3[C@@H](O)[C@H](n4ccc(N)nc4=O)O[C@@H]3COP(O)(=S)O[C@H]3[C@@H](O)[C@H](n4ccc5c(=O)[nH]c(N)nc54)O[C@@H]3COP(O)(=S)O[C@H]3[C@@H](O)[C@H](n4ccc(=O)[nH]c4=O)O[C@@H]3CO)[C@@H](OP(O)(=S)OC[C@H]3O[C@@H](n4ccc(=O)[nH]c4=O)[C@H](O)[C@@H]3OP(O)(=S)OC[C@H]3O[C@@H](n4ccc5c(=O)[nH]c(N)nc54)[C@H](O)[C@@H]3OP(O)(=S)OCC(O)COP(O)(=S)O[C@H]3[C@@H](O)[C@H](n4ccc5c(=O)[nH]c(N)nc54)O[C@@H]3COP(O)(=S)O[C@H]3[C@@H](O)[C@H](n4ccc(=O)[nH]c4=O)O[C@@H]3COP(O)(=S)O[C@H]3[C@@H](O)[C@H](n4ccc(N)nc4=O)O[C@@H]3COP(O)(=S)O[C@H]3[C@@H](O)[C@H](n4ccc(=O)[nH]c4=O)O[C@@H]3COP(O)(=S)O[C@H]3[C@@H](O)[C@H](n4ccc(=O)[nH]c4=O)O[C@@H]3COP(O)(=S)O[C@H]3[C@@H](O)[C@H](n4ccc(N)nc4=O)O[C@@H]3COP(O)(=S)O[C@H]3[C@@H](O)[C@H](n4ccc5c(=O)[nH]c(N)nc54)O[C@@H]3COP(O)(=S)O[C@H]3[C@@H](O)[C@H](n4ccc(=O)[nH]c4=O)O[C@@H]3COP(O)(=S)O[C@H]3[C@@H](O)[C@H](n4ccc(N)nc4=O)O[C@@H]3COP(O)(=S)O[C@H]3[C@@H](O)[C@H](n4ccc5c(=O)[nH]c(N)nc54)O[C@@H]3COP(O)(=S)O[C@H]3[C@@H](O)[C@H](n4ccc(=O)[nH]c4=O)O[C@@H]3CO)[C@H]2O)c(=O)n1 (stereo partly specified) | 167 pg/mL | 688 pg/mL | Active | 47400 pg/mL | 4.7 | inactive | Active | Active | Active | 688 pg/mL | 5580 pg/mL | 373 pg/mL | Active | 671 pg/mL | Active | Active | Active | 27600 pg/mL | 15500 pg/mL | Active | –
Nc1ccn([C@@H]2O[C@H](COP(=O)(S)O[C@H]3[C@@H](O)[C@H](n4cnc5c(N)ncnc54)O[C@@H]3CO)[C@@H](OP(=O)(S)OC[C@H]3O[C@@H](n4ccc(=O)[nH]c4=O)[C@H](O)[C@@H]3OP(=O)(S)OC[C@H]3O[C@@H](n4ccc(=O)[nH]c4=O)[C@H](O)[C@@H]3OP(=O)(S)OC[C@H]3O[C@@H](n4ccc5c(=O)[nH]c(N)nc54)[C@H](O)[C@@H]3OP(=O)(S)OC[C@H]3O[C@@H](n4cnc5c(N)ncnc54)[C@H](O)[C@@H]3OP(=O)(S)OC[C@H]3O[C@@H](n4ccc(N)nc4=O)[C@H](O)[C@@H]3OP(=O)(S)OC[C@H]3O[C@@H](n4ccc5c(=O)[nH]c(N)nc54)[C@H](O)[C@@H]3OP(=O)(S)OC[C@H]3O[C@@H](n4cnc5c(N)ncnc54)[C@H](O)[C@@H]3OP(=O)(S)OC[C@H]3O[C@@H](n4ccc(=O)[nH]c4=O)[C@H](O)[C@@H]3OP(=O)(S)OC[C@H]3O[C@@H](n4ccc(=O)[nH]c4=O)[C@H](O)[C@@H]3OP(=O)(S)OCC(O)COP(=O)(S)O[C@H]3[C@@H](O)[C@H](n4ccc(=O)[nH]c4=O)O[C@@H]3COP(=O)(S)O[C@H]3[C@@H](O)[C@H](n4ccc(=O)[nH]c4=O)O[C@@H]3COP(=O)(S)O[C@H]3[C@@H](O)[C@H](n4cnc5c(N)ncnc54)O[C@@H]3COP(=O)(S)O[C@H]3[C@@H](O)[C@H](n4ccc5c(=O)[nH]c(N)nc54)O[C@@H]3COP(=O)(S)O[C@H]3[C@@H](O)[C@H](n4ccc(N)nc4=O)O[C@@H]3COP(=O)(S)O[C@H]3[C@@H](O)[C@H](n4cnc5c(N)ncnc54)O[C@@H]3COP(=O)(S)O[C@H]3[C@@H](O)[C@H](n4ccc5c(=O)[nH]c(N)nc54)O[C@@H]3COP(=O)(S)O[C@H]3[C@@H](O)[C@H](n4ccc(=O)[nH]c4=O)O[C@@H]3COP(=O)(S)O[C@H]3[C@@H](O)[C@H](n4ccc(=O)[nH]c4=O)O[C@@H]3COP(=O)(S)O[C@H]3[C@@H](O)[C@H](n4ccc(N)nc4=O)O[C@@H]3COP(=O)(S)O[C@H]3[C@@H](O)[C@H](n4cnc5c(N)ncnc54)O[C@@H]3CO)[C@H]2O)c(=O)n1 (stereo partly specified) | 199 pg/mL | 174 pg/mL | Active | 49100 pg/mL | 2.1 | inactive | Active | Active | Active | 218 pg/mL | 2380 pg/mL | 106 pg/mL | Active | 360 pg/mL | Active | Active | Active | 7330 pg/mL | 3620 pg/mL | Active | remaining at 10 min [21]: 86%

From ChEMBL document CHEMBL1154352, “Toll-like receptor 7 selective synthetic oligoribonucleotide agonists: synthesis and structure-activity relationship studies” (J Med Chem, 2009)
